MBD2 DNA inh = MBD2-methylated oligo binding inhibition. Q9UBB5. TR-FRET, MBD2 binding to methylated oligonucleotide. inhibition, % at 4.4 µM. actives 0.31% (n = 370,000). AID 686964; in the data active = inhibition above about 13%
CASP6 VEID inh = caspase-6 (human) enzyme inhibition; P55212; purified caspase-6, Z-VEID-R110 cleavage fluorescence; inhibition, % at 12.5 µM; actives 0.53% (n = 350,000); AID 686996;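 active = mean inhibition across replicates at least about 35%, with every replicate also reaching that limit, limit read from the data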;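 note: 0% = median of neutral control wells and 100% = no fluorescence left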
LEDGF integ inh = blocks HIV-1 LEDGF/p75-dependent DNA integration; TR-FRET IN-LEDGF/p75 DNA integration, Eu/Cy5; inhibition, % at 3.7 µM; actives 0.64% (n = 370,000);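 active = inhibition above the screen-wide mean plus 3 SD, cut at about 13% in these data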;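 note: signal is the Cy5 over europium emission ratio at 671 and 618 nm; 0% = plate median of compound wells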
NSD2 HMT inh = blocks human histone methyltransferase NSD2. O96028. NSD2 peptide methylation, AlphaScreen, 120 min. inhibition, % at 12.5 µM. actives 0.54% (n = 310,000). AID 743445; in the data active = inhibition above about 50%
TDP2 absorb = TDP2 (human) inhibition, absorbance primary screen | O95551 | actives 0.34% (n = 370,000) | recombinant TDP2, T5PNP hydrolysis, p-nitrophenol absorbance 415 nm | inhibition, % at 12.8 µM;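 active = inhibition above the mean of all tested compounds plus 3 SD, set per campaign, cut at about 25% in these data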;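 note: 0% = DMSO with enzyme and 100% = buffer with substrate but no TDP2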
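System: recombinant human TDP2 / Amount: 120 nM TDP2 per well / Also added: 5 mM T5PNP chromogenic substrate / Doses: 12.8 µM single point, 1% DMSO / Incubation: 2 h at 37 °C / Detection: p-Nitrophenol epi absorbance / Evaluation: % inhibition relative to enzyme-containing and enzyme-free wells / Repeats: singlicate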
UHRF1 MBD2 ctr = blocks human UHRF1 binding to methylated DNA | AID 687016 | Q96T88 | UHRF1 binding to methylated oligo, TR-FRET | inhibition, % at 4.4 µM | actives 0.75% (n = 370,000); in the data active = inhibition above about 21%;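 note: UHRF1 SRA domain binding a hemimethylated CpG hairpin DNA probe; 0% = median of test compound wells and 100% = reference inhibitor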
Target sequence (Q96T88 whole entry, looked up, the tested form may be a part): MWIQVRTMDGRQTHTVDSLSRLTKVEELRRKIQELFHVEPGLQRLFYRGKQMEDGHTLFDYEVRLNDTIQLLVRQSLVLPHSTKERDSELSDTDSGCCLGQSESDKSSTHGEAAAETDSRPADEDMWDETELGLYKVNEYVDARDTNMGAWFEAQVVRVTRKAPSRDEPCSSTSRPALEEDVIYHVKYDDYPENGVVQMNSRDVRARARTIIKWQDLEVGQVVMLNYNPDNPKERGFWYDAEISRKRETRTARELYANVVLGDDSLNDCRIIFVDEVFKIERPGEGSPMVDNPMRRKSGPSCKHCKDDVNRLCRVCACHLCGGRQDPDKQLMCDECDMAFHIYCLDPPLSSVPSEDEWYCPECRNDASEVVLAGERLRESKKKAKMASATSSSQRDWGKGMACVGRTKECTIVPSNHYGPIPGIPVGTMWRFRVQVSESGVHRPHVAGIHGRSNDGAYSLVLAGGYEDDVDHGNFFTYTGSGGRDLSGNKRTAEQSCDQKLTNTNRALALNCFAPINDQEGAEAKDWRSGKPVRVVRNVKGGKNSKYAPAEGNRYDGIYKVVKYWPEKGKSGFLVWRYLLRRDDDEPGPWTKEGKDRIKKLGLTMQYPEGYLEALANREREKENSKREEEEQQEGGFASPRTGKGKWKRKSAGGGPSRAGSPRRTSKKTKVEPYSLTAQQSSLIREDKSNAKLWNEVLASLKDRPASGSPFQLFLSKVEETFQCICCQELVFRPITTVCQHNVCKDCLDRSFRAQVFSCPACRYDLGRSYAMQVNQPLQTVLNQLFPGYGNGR
AlphaScreen art = interferes with AlphaScreen signal, flagging NSD2 false positives; shares compounds with NSD2 HMT inh; AlphaScreen artifact counterscreen, preloaded methylated H4 peptide; AC35, µM (top dose mostly 10 µM), for the others: top-dose activity change, negative = signal loss; actives 9.4% (n = 1,500); AID 1053174; call rule not given here
* = called active by the depositor; · = not tested or not shown; ! = not confirmed by another sample. A selection: hits, their analogues and other compounds. The true share with any hit is near 1.8%.

SMILES | MBD2 DNA inh | CASP6 VEID inh | LEDGF integ inh | NSD2 HMT inh | TDP2 absorb | UHRF1 MBD2 ctr | AlphaScreen art
CCN(CC)S(=O)(=O)c1cccc(-c2nnc(SCCCC(=O)c3ccc(F)cc3)o2)c1 | -2 | · | 2 | 127* | -2 | 2 | -1%
CC1CCCCC1NC(=O)COC(=O)c1ccc2c(=O)n3c(nc2c1)CCC3 (stereo not drawn) | 3 | 0 | -3 | 117* | -5 | 2 | -1%
O=C(Nc1ccccn1)c1ccc2c(=O)n3c(nc2c1)CCCCC3 | 10 | 10 | 9 | 61* | 2 | 21* | -1%
NC(=O)C1CCN(C2=C(NS(=O)(=O)c3ccc(Cl)cc3)C(=O)c3ccccc3C2=O)CC1 | -12 | 8 | 3 | 77* | 11 | -13 | -4%
Cc1cccc(N2C(=O)c3cccc4cccc(c34)C2=O)c1 | -5 | 1 | -2 | 2 | -4 | 3 | ·
CC(=O)c1ccc(N2CCN(S(=O)(=O)c3ccc4c(c3)NC(=O)CC(=O)N4)CC2)cc1 | -7 | 8 | 1 | -8 | -18 | 1 | ·
Cc1c(-c2cccc(Cl)c2)nc2ccccc2c1C(=O)OC/C(O)=C(\C#N)c1nc2ccccc2[nH]1 | -2 | 3 | -3 | 56* | 9 | -2 | -9%
COc1ccc(NC(=O)CN(C)S(=O)(=O)c2ccc(C)cc2)c([N+](=O)[O-])c1 | 0 | -2 | 2 | 67* | -8 | 8 | -4%
Cc1cc(C(=O)COC(=O)c2ccc([N+](=O)[O-])o2)c(C)n1CC1CCCO1 (stereo not drawn) | -9 | 14 | 5 | 54* | 0 | -4 | -5%
O=C(NCCc1ccccn1)C1CCCN1S(=O)(=O)c1ccc(Cl)cc1 (stereo not drawn) | 1 | · | 1 | 119* | -8 | -2 | -1%
COc1cc2c(C#N)c(N3CCCC3)nc(N)c2c(N)n1 | -11 | 96*! | -1 | 68* | 11 | -17 | -2%
CO[C@H]1CN(C)C(=O)c2cc(NC(=O)CC(F)(F)F)ccc2OC[C@@H](C)NC[C@@H]1C | · | -3 | · | · | · | · | ·
CC(=O)Nc1ccc(Sc2ccccc2C(=O)O)cn1 | 12 | 7 | 1 | 73* | 13 | 21* | -4%
COc1ccc(N(C)C(=O)Nc2ccc3c(c2)nnn3C)cc1 | -3 | 7 | 6 | -3 | -15 | 8 | ·
O=C(C[C@@H]1C=C[C@H](NS(=O)(=O)c2ccccc2)[C@H](CO)O1)N1CCc2ccccc2C1 | · | 1 | · | · | · | · | ·
Cc1ccc(C#N)c(SCc2ccccc2F)n1 | -3 | -1 | -2 | 60* | -9 | 0 | -1%
CC(C)NC(=O)Nc1ccc2c(c1)C(=O)N([C@@H](C)CO)C[C@@H](C)[C@@H](CN(C)S(=O)(=O)c1cccs1)OCCCC[C@H](C)O2 | · | -1 | · | · | · | · | ·
CN(C)Cc1csc(NC(=O)Nc2cccc(Cl)c2)n1 | -1 | 0 | 5 | 74* | 5 | 1 | -4%
O=[N+]([O-])c1ccc(Sc2cccc[n+]2[O-])c2nonc12 | -7 | 62* | 0 | 129* | 0 | -3 | 7.8µM*
Cc1ccc(Cn2c(SCC(=O)N3CC(=O)Nc4ccccc43)nc3ccccc3c2=O)cc1 | 0 | -1 | -4 | 60* | 3 | 1 | -1%
CCN(CC)CCNC(=O)c1c(C)[nH]c(/C=C2\C(=O)Nc3ccc(F)cc32)c1C | · | · | · | 50* | · | · | -14%
CO[C@H]1CN(C)C(=O)c2cc(NC(C)=O)ccc2OC[C@@H](C)N(C(=O)CN2CCOCC2)C[C@@H]1C | · | 0 | · | · | · | · | ·
CC1(C)Cc2cccc(OCC(=O)O)c2O1 | -2 | · | -3 | 54* | -5 | -2 | -1%
C[C@@H]1CN([C@H](C)CO)C(=O)Cc2cc(NS(=O)(=O)c3cn(C)cn3)ccc2O[C@H]1CN(C)CC1CCCCC1 | · | 0 | · | · | · | · | ·
CCc1c(C)nc2ncnn2c1Nc1ccc(C)cc1 | 6 | 1 | -3 | 55* | 7 | 4 | -1%
SMILES | MBD2 DNA inh | CASP6 VEID inh | LEDGF integ inh | NSD2 HMT inh | TDP2 absorb | UHRF1 MBD2 ctr | AlphaScreen art
CO[C@@H](CN(C)S(=O)(=O)c1ccc(F)cc1)[C@H](C)CN(C(=O)Nc1ccccc1F)[C@H](C)CO | · | 6 | · | · | · | · | ·
CO[C@@H]1CN(C)C(=O)c2ccc(NC(=O)CC(F)(F)F)cc2OC[C@@H](C)N(S(=O)(=O)c2cn(C)cn2)C[C@@H]1C | · | 1 | · | · | · | · | ·
CCN(CC)CCCN=C(C)C1=C(O)c2ccccc2C1=O | -7 | -9 | -2 | 66* | 1 | -1 | -1%
C[C@H]1CN([C@@H](C)CO)C(=O)c2cccc(NC(=O)C3CCCCC3)c2O[C@@H]1CN(C)S(=O)(=O)c1cccs1 | · | -1 | · | · | · | · | ·
CC(C)c1ccc(S(=O)(=O)N2CCN(CC(=O)Nc3ccc(Cl)cc3F)CC2)cc1 | -4 | -3 | -3 | 120* | 13 | 0 | -5%
CC1CCCN(C2=C(NS(=O)(=O)c3ccc(Cl)cc3)C(=O)c3ccccc3C2=O)C1 (stereo not drawn) | -6 | · | -3 | 47 | -1 | -3 | ·
C[C@H](CO)N1C[C@H](C)[C@H](CN(C)Cc2ccccc2)Oc2ccc(NC(=O)c3ccncc3)cc2C1=O | · | -1 | · | · | · | · | ·
CN(C)c1ccc(/C=C2/C[N+](C)(C)C/C(=C/c3ccc(N(C)C)cc3)C2=O)cc1 | -20 | 8 | -9 | 66* | -7 | -42 | 9.5µM*
Cc1c([N+](=O)[O-])cc(N2C(=O)C=CC2=O)cc1[N+](=O)[O-] | · | 3 | · | 55* | · | · | -1%
Cc1ccc(S(=O)(=O)N[C@@H]2CC[C@H](CC(=O)NC3CCCCC3)O[C@H]2CO)cc1 | · | 3 | · | · | · | · | ·
CC(=O)N[C@@H]1CC[C@H](CCNC(=O)C2CCC2)O[C@H]1CO | · | 2 | · | · | · | · | ·
Cc1noc(C)c1NC(=O)Nc1ccc2c(c1)C(=O)N([C@@H](C)CO)C[C@H](C)[C@@H](CN(C)Cc1ccc(C(F)(F)F)cc1)OCCCC[C@H](C)O2 | · | 5 | · | · | · | · | ·
COCc1cc(=O)n2[nH]c(N)nc2n1 | -3 | 2 | -1 | 0 | 2 | 4 | ·
C[C@H]1CCCCO[C@H](CN(C)C(=O)c2ccccc2)[C@@H](C)CN([C@@H](C)CO)C(=O)c2cc(NC(=O)Nc3ccc(F)cc3)ccc2O1 | · | 0 | · | · | · | · | ·
CCOCc1nnc(NC(C)=O)s1 | 3 | · | -3 | · | 1 | 0 | ·
CCN(C(=O)COC(=O)c1ccc([N+](=O)[O-])o1)C1CCCCC1 | 2 | 7 | 2 | 69* | 12 | -3 | -4%
C[C@H](CO)N1C[C@H](C)[C@@H](CN(C)C(=O)NC2CCCC2)Oc2ncc(-c3ccncc3)cc2C1=O | · | -1 | · | · | · | · | ·
